hERG protect – hERG (human) protection from proarrhythmic block; Q12809; CHO-hERG, FluxOR thallium flux, dofetilide IC70 present; activation (rescue from dofetilide block), less the hit threshold, % at 10 µM; 310,000 tested, 0.51% active;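 active means activation above the mean of controls blocked by dofetilide plus 5 SD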;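 further: thallium influx through hERG after potassium depolarization seen as dye fluorescence rise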
KCNQ1 inh – inhibitors of human KCNQ1 potassium channel; CHO-K1 KCNQ1, FluxOR thallium flux fluorescence; stronger effect = higher value; B-score at 10 µM; 310,000 tested, 1.3% active; AID 2642;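 active means compounds whose thallium flux B-score, printed positive for inhibition, exceeds three library SD while starting fluorescence stays within three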;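 further: channel opened by potassium depolarization with thallium stimulus after 20 min compound exposure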
Target sequence (P51787 whole entry, looked up): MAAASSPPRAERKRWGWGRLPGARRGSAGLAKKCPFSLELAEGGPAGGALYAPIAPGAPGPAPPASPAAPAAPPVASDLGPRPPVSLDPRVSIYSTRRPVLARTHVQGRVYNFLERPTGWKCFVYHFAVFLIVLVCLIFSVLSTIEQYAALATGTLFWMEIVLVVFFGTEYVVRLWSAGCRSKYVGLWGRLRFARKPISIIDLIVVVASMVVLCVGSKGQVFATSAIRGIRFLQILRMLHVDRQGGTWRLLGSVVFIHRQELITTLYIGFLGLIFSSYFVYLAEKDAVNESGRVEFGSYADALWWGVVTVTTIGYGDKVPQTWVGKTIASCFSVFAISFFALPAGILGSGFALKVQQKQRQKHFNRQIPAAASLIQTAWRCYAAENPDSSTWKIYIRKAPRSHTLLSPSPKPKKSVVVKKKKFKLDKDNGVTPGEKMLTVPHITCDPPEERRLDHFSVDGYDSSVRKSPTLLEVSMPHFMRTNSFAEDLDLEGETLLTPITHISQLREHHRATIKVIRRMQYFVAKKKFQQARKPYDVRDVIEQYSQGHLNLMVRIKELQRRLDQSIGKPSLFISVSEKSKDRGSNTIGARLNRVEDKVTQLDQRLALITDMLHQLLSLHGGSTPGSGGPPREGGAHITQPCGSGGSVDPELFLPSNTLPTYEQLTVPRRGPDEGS
Kir21 block – Kir2.1 (mouse) channel inhibition | P35561 | HEK293-Kir2.1, FluxOR thallium flux fluorescence; stronger effect = lower value | B-score at 10 µM | 310,000 tested, 0.85% active;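 active means fluorescence ratio B-score at or below minus 3 SD of library scores, with starting-brightness B-score within 2 SD, cut at about -4.2 in these data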;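 further: channel flux triggered by added potassium and thallium sulfate stimulus; B-score of peak minus minimum fluorescence over baseline after thallium stimulus; more negative B-score means stronger Kir2.1 block with less thallium influx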
KCNK3 block – human KCNK3 channel inhibition, primary screen; O14649; CHO-KCNK3 thallium flux, FluxOR fluorescence; stronger effect = lower value; B-score at 10 µM; 340,000 tested, 0.84% active; AID 602410;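 active means B-score under library mean minus 4 SD, starting fluorescence ratio at most library mean plus 5 SD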;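 further: more negative B-score means stronger inhibition of thallium flux through KCNK3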
KCNK9 inh – blocks the human KCNK9 two-pore domain potassium channel. HEK293 KCNK9, FluxOR thallium flux fluorescence; stronger effect = lower value. AID 488922. Q9NPC2. B-score at 10 µM. 310,000 tested, 1.2% active;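 active means ratio B-score over 3 SD below the library mean, with starting fluorescence within 5 SD of its mean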;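 further: negative B-score means less thallium flux so channel inhibition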
KCNQ1 pot – human KCNQ1 channel potentiation or activation; P51787; 310,000 tested, 0.35% active; AID 2648; B-score at 10 µM; CHO-K1 KCNQ1, thallium flux FluxOR fluorescence; stronger effect = higher value;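 active means fluorescence ratio B-score, a plate-corrected score, at least three library SD, with initial intensity B-score within 5 SD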
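assay system = CHO-K1 cells stably expressing KCNQ1 | medium = assay buffer, equal DMSO in all wells | timing = 37 °C overnight plating, 90-min dark dye load, 20-min compound pretreatment | measured by = kinetic FluxOR thallium fluorescence, 10-s 1-Hz baseline, 110-s post-stimulus read | measure = fluorescence change relative to baseline, converted to B score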
Hits are given with their value. Sampled rows, rich in hits. Any-hit rate of the full collection: about 3.7%.

OC(CNCc1ccc(Cl)cc1)(c1ccccc1)c1ccc(F)cc1 (configuration not stated) was read as hERG protect inactive, KCNQ1 inh inactive, Kir21 block inactive, KCNK3 block inactive, KCNK9 inh -7.6 and KCNQ1 pot inactive.
Screening CCCCCCCCN1[C@@H](CC(=O)OCC)c2ccc(C(F)(F)F)cc2S1(=O)=O returned hERG protect inactive, KCNQ1 inh 6, Kir21 block inactive, KCNK3 block inactive, KCNK9 inh inactive and KCNQ1 pot inactive.
`O=C(N/N=C/c1ccccc1OCc1ccccc1)c1cccs1` gave hERG protect inactive, KCNQ1 inh inactive, Kir21 block inactive, KCNK3 block inactive, KCNK9 inh inactive and KCNQ1 pot inactive.
Screening O=C(COC(=O)c1ccc(S(=O)(=O)N2CCCC2)cc1)NCc1ccco1 returned hERG protect inactive, KCNQ1 inh inactive, Kir21 block inactive, KCNK3 block inactive, KCNK9 inh inactive and KCNQ1 pot inactive.
For CCCn1c(=O)c(C(=O)NCCc2ccc(Cl)cc2)c(O)c2ccccc21 the results were hERG protect inactive, KCNQ1 inh 7, Kir21 block inactive, KCNK3 block inactive, KCNK9 inh inactive and KCNQ1 pot inactive.
CSc1ccc(CN(C)Cc2cc(=O)oc3c(C)c(C)ccc23)cc1 was read as hERG protect inactive, KCNQ1 inh 7, Kir21 block inactive, KCNK3 block inactive, KCNK9 inh inactive and KCNQ1 pot inactive.
Screening COc1ccccc1-n1c(C)nc(=O)c(-c2ccccc2)c1C returned hERG protect 5.3, KCNQ1 inh inactive, Kir21 block inactive, KCNK3 block inactive, KCNK9 inh inactive and KCNQ1 pot inactive.
For Cc1ccc(NC(=S)N(CCN(C)C)C(C)c2ccco2)cc1Cl (configuration not stated) the results were hERG protect inactive, KCNQ1 inh inactive, Kir21 block inactive, KCNK3 block inactive, KCNK9 inh inactive and KCNQ1 pot inactive.
`Cc1cccc(NC(=O)c2ccc(COc3ccc4ccccc4c3)o2)n1` gave hERG protect inactive, KCNQ1 inh inactive, Kir21 block inactive, KCNK3 block inactive, KCNK9 inh inactive and KCNQ1 pot inactive.
For Cc1ccc(Nc2nnc(SCC(=O)NC(Cc3c[nH]c4ccccc34)C(=O)O)s2)cc1 (configuration not stated) the results were hERG protect inactive, KCNQ1 inh inactive, Kir21 block inactive, KCNK3 block inactive, KCNK9 inh inactive and KCNQ1 pot inactive.
`NC(=O)c1nsc(C(=O)N(c2ccc(F)cc2)C(C(=O)NCC2CCCO2)c2c[nH]c3ccccc23)c1N` (configuration not stated) gave hERG protect inactive, KCNQ1 inh inactive, Kir21 block inactive, KCNK3 block inactive, KCNK9 inh inactive and KCNQ1 pot inactive.
Screening C=CCCC(=O)N1CCC(n2nccc2NC(=O)c2ccccc2C)CC1 returned hERG protect inactive, KCNQ1 inh inactive, Kir21 block inactive, KCNK3 block inactive, KCNK9 inh inactive and KCNQ1 pot inactive.
`Cc1ccc(C2C(C#N)=C(N)OC3=C2C(=O)CC(C)(C)C3)s1` (configuration not stated) gave hERG protect inactive, KCNQ1 inh inactive, Kir21 block inactive, KCNK3 block inactive, KCNK9 inh inactive and KCNQ1 pot 9.
Cc1ccccc1-c1nc(S(=O)(=O)c2ccc(Br)cc2)c(NCc2cccnc2)o1 was read as hERG protect inactive, KCNQ1 inh inactive, Kir21 block inactive, KCNK3 block -9.1, KCNK9 inh inactive and KCNQ1 pot inactive.
`CSc1ccccc1NC(=O)Cc1ccccc1` gave hERG protect inactive, KCNQ1 inh inactive, Kir21 block inactive, KCNK3 block inactive, KCNK9 inh inactive and KCNQ1 pot inactive.
`O=C(NC(=S)Nc1nc(-c2ccc(Br)cc2)cs1)c1ccco1` gave hERG protect 6.3, KCNQ1 inh inactive, Kir21 block inactive, KCNK3 block inactive, KCNK9 inh inactive and KCNQ1 pot inactive.
`CCCN1CCN(C(=O)C(NC(=O)c2ccco2)C(C)C)CC1` (configuration not stated) gave hERG protect inactive, KCNQ1 inh inactive, Kir21 block inactive, KCNK3 block inactive, KCNK9 inh inactive and KCNQ1 pot inactive.
For CCN1CCN(CCNC(=O)c2ccc(/C=C3/Sc4ccccc4N(Cc4ccccc4C)C3=O)cc2)CC1 the results were hERG protect inactive, KCNQ1 inh 14, Kir21 block -5.6, KCNK3 block inactive, KCNK9 inh inactive and KCNQ1 pot inactive.
Screening CCNc1nc(NCC)n2c(SCC(=O)Nc3ccc(F)cc3)nnc2n1 returned hERG protect inactive, KCNQ1 inh inactive, Kir21 block inactive, KCNK3 block inactive, KCNK9 inh inactive and KCNQ1 pot inactive.
Screening Cc1ccc(NS(=O)(=O)c2ccc(Cl)nc2)c(C)c1 returned KCNK3 block inactive.
For CCOc1ccc(-c2c(=O)n(O)c3ccccc3[n+]2[O-])cc1 the results were hERG protect 18.1, KCNQ1 inh inactive, Kir21 block inactive, KCNK3 block inactive, KCNK9 inh inactive and KCNQ1 pot 12.
For CSC1=NSC2=NC(=O)/C(=C/c3coc4ccc(O)cc4c3=O)C(=N)N12 the results were hERG protect inactive, KCNQ1 inh 9, Kir21 block inactive, KCNK3 block inactive, KCNK9 inh inactive and KCNQ1 pot inactive.
`Cc1ccc(NC(=O)c2cccs2)cc1` gave hERG protect inactive, KCNQ1 inh inactive, Kir21 block inactive, KCNK3 block inactive, KCNK9 inh inactive and KCNQ1 pot inactive.
Cc1sc2ncnc(NCC(O)c3ccc([N+](=O)[O-])cc3)c2c1C (configuration not stated) was read as hERG protect inactive, KCNQ1 inh 9, Kir21 block inactive, KCNK3 block inactive, KCNK9 inh inactive and KCNQ1 pot inactive.
For COC(=O)c1sccc1NC(=S)N1CCN(c2ccccc2)CC1 the results were hERG protect inactive, KCNQ1 inh inactive, Kir21 block inactive, KCNK3 block inactive, KCNK9 inh inactive and KCNQ1 pot inactive.
For O=C(NCC(=O)N1CCCC(C(F)(F)F)C1)c1ccco1 (configuration not stated) the results were KCNK3 block inactive.
Screening COc1ccc(C(=O)NCc2cnn(C)c2C)cc1OC1CCN(C(C)C)CC1 returned hERG protect inactive, KCNQ1 inh inactive, Kir21 block inactive, KCNK3 block inactive, KCNK9 inh inactive and KCNQ1 pot inactive.
For Cc1noc(C)c1COC(=O)c1ccccc1Oc1ccccc1 the results were hERG protect inactive, KCNQ1 inh inactive, Kir21 block -5.07, KCNK3 block inactive, KCNK9 inh inactive and KCNQ1 pot inactive.
`COc1ccc(Nc2nc3ccccc3nc2-n2nc(C)cc2C)cc1` gave hERG protect inactive, KCNQ1 inh inactive, Kir21 block inactive, KCNK3 block inactive, KCNK9 inh -7.17 and KCNQ1 pot inactive.
Screening O=C(Nc1ccc(Br)cc1Cl)Nn1cnnc1 returned hERG protect 6.2, KCNQ1 inh inactive, Kir21 block inactive, KCNK3 block inactive, KCNK9 inh inactive and KCNQ1 pot inactive.
